Where two headings read alike, the source gives them in different places.
Legend:
murine Abcg2 [1] = type: in vivo; details: male, FVB/N, mouse, plasma, oral, 10 mg/kg body weight, Abcg2−/− male mice, 1 h after oral melatonin 10 mg/kg
Outline: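 Male Abcg2−/− and wild-type mice (FVB/N background, n = 8) are dosed orally in the morning with 10 mg/kg melatonin in 10% ethanol/40% PEG/50% saline. Plasma and tissues are taken at 1 h. Samples are precipitated with acetonitrile, then a melatonin-d4 internal standard is added. Analysis is LC-MS/MS on C18 with a water/methanol gradient (1 mM ammonium formate, 0.01% formic acid). Hydroxylated metabolites are reported as arbitrary units. Groups are compared by t-test or Mann–Whitney.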

murine Abcg2 [2] = type: in vivo, mice; details: female, FVB/N, mouse, intravenous, 10 mg/kg body weight, Abcg2−/− lactating female mice, 30 min after i.v. melatonin 10 mg/kg
murine Abcg2 [3] = molecular target: T1, murine Abcg2 (Mus musculus, UniProt Q7TMS5); type: in vivo, mice; details: 30 min after i.v. melatonin 10 mg/kg
T1 sequence (Q7TMS5 1-657): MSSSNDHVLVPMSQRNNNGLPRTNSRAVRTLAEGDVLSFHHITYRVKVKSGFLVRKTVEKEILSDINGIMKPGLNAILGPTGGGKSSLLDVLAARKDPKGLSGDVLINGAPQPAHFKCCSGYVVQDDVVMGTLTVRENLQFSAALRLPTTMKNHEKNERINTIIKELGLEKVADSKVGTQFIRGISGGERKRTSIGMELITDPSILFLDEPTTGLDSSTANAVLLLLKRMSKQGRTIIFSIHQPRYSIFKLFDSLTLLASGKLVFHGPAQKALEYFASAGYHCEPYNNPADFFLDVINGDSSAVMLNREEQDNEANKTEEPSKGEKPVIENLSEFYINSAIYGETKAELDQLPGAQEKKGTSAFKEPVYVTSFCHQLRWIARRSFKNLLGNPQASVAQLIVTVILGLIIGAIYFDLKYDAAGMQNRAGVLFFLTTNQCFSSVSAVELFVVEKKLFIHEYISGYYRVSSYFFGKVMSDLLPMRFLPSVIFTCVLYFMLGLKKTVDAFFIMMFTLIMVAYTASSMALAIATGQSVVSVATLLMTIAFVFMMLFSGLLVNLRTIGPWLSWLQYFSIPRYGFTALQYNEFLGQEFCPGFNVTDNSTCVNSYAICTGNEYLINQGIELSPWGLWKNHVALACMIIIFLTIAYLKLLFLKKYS

ovine ABCG2 = assay: Transepithelial transport assay in MDCK‐II cells transduced with ovine ABCG2; type: in vitro ADME; details: oABCG2 MDCK‐II, +Ko143 (1 µM); Mel 10 µM, 6‐SO‐Mel 8 µM, 6‐OH‐Mel 10 µM
Outline: (§1)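 MDCK-II monolayers, parental or transduced with an ABCG2 variant, in Hanks' balanced salt solution with 25 mM HEPES. Both sides are refreshed with or without Ko143 (1 µM). Test compound (8–10 µM) is added to one side, and the opposite side is sampled at 1, 2, 3 and 4 h. Analysis is by HPLC-UV at 310 nm. Ratio is apically directed % over basolaterally directed % at 4 h; n ≥ 3, mean ± SD.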

human ABCG2 = assay: Transepithelial transport assay in MDCK‐II cells transduced with human ABCG2; type: in vitro ADME; details: with Ko143 1 µM
Outline: as §1

murine Abcg2 [4] = molecular target: T1, murine Abcg2; assay: Transepithelial transport assay in MDCK‐II cells transduced with murine Abcg2; type: in vitro ADME; details: mAbcg2 MDCK‐II, +Ko143 (1 µM); Mel 10 µM, 6‐SO‐Mel 8 µM, 6‐OH‐Mel 10 µM
Outline: as §1

[5] = Transepithelial transport assay in parental MDCK‐II cells; type: in vitro ADME, canine; details: dog, with Ko143 1 µM
Outline: as §1

[6] = wild‐type lactating female mice

concentration at 1 h (murine Abcg2 [1]) | concentration at 30 min (murine Abcg2 [2]; milk, Milk concentration) | Kp at 30 min (murine Abcg2 [2]; milk, Milk to plasma ratio) | concentration at 30 min (murine Abcg2 [2]; plasma, Plasma concentration) | Fold higher milk concentration/levels in wild‐type compared with Abcg2−/− (murine Abcg2 [3]; lactating female mice) | Relative efflux transport ratio (basal to apical % / apical to basal %) at 4 h (ovine ABCG2) | efflux ratio at 4 h (human ABCG2) | Relative efflux transport ratio (basal to apical % / apical to basal %) at 4 h (murine Abcg2 [4]) | efflux ratio at 4 h [5] | Milk levels (relative abundance) (murine Abcg2 [3]; Abcg2−/− lactating female mice) | Milk to plasma ratio (relative abundance) (murine Abcg2 [3]; Abcg2−/− lactating female mice) | Fold higher milk to plasma ratio in wild‐type compared with Abcg2−/− (murine Abcg2 [3]; lactating female mice) | Milk levels (relative abundance) (murine Abcg2 [3]; [6]) | Milk to plasma ratio (relative abundance) (murine Abcg2 [3]; [6]) | Structure (SMILES)
9.39 ± 4.59 ng/mL | 6340 ± 3870 ng/mL | 0.02 ± 0.01 | 288000 ± 89300 ng/mL | almost twofold | 0.99 ± 0.11 | 1.02 ± 0.07 | 1.00 ± 0.06 | 1.05 ± 0.06 | – | – | – | – | – | COc1ccc2[nH]cc(CCNC(C)=O)c2c1 [melatonin]
– | – | – | – | around twofold | – | – | – | – | 1.42 ± 0.66 arbitrary units | 1.75 ± 0.29 arbitrary units | around twofold | 2.90 ± 1.24 arbitrary units | 3.68 ± 1.34 arbitrary units | COc1ccc2[nH]c(O)c(CCNC(C)=O)c2c1 [2‐OH‐Mel, 2‐hydroxymelatonin]

From article PMC10078363 (Journal of Pineal Research, 2022)
